Measurements as given in paper PMC411066 (BMC Medicine, 2004).
Several values for one entry are separate records, joined by “and”; a condition that tells them apart may be missing. Equal entries are not always repeated.

What was measured:
Serum digoxin = assay type: in vivo, human
Method in brief: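 Trough serum samples at steady state from 618 digoxin-monitoring patients, assayed by fluorescence polarization immunoassay. Orally given comedications were classed as P-gp inhibitors by PubMed search: Class I, documented in vivo effect on digoxin kinetics; Class II, in vitro inhibition only. Means ± SE from a General Linear Model adjusted for age, sex, digoxin dose and total prescribed drugs, covariates at their means.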

P-gp = details: cited from earlier work

Adjusted S-digoxin mean ± SE (Serum digoxin; patients taking one Class I P-gp inhibitor, N = 96) [nmol/L] | Adjusted S-digoxin mean ± SE (Serum digoxin; patients taking one P-gp inhibitor, N = 204, multivariate) [nmol/L] | S-digoxin with Class II P-gp inhibitors compared with no P-gp inhibitors (Serum digoxin; patients taking one or two Class II P-gp inhibitors, differences not significant in the multivariate model) | Adjusted S-digoxin mean ± SE (Serum digoxin; patients taking three P-gp inhibitors, N = 8, multivariate) [nmol/L] | Adjusted S-digoxin mean ± SE (Serum digoxin; patients taking two P-gp inhibitors, N = 78, multivariate) [nmol/L] | S-digoxin mean ± SE (Serum digoxin; patients with concomitant P-gp inhibitors, all patients on spironolactone excluded) [nmol/L] | Adjusted S-digoxin mean ± SE (Serum digoxin; patients with ≥ 1 P-gp inhibitor, N = 290, adjusted for age, sex, digoxin dose and total number of prescribed drugs) [nmol/L] | SMILES | Adjusted S-digoxin mean ± SE (Serum digoxin; patients taking two Class I P-gp inhibitors, N = 17) | In vitro P-gp inhibition (P-gp)
1.65 ± 0.07 | 1.51 ± 0.05 | tended to have elevated S-digoxin levels | 2.00 ± 0.25 | 1.59 ± 0.08 | 1.46 ± 0.05 | 1.55 ± 0.04 | C[C@H]1O[C@@H](O[C@H]2[C@@H](O)C[C@H](O[C@H]3[C@@H](O)C[C@H](O[C@H]4CC[C@@]5(C)[C@H](CC[C@@H]6[C@@H]5C[C@@H](O)[C@]5(C)[C@@H](C7=CC(=O)OC7)CC[C@]65O)C4)O[C@@H]3C)O[C@@H]2C)C[C@H](O)[C@@H]1O [digoxin] | 1.83 ± 0.07 nmol/L and 1.83 ± 0.17 nmol/L | 
 |  |  |  |  |  |  | CC[C@H](C)C(=O)O[C@H]1C[C@H](O)C=C2C=C[C@H](C)[C@H](CC[C@@H](O)C[C@@H](O)CC(=O)O)[C@H]21 [pravastatin] |  | not an in vitro P-gp inhibitor
